Experimental data from ChEMBL document CHEMBL4311940, “Design, Synthesis, and Biological Evaluation of 4-Methyl Quinazoline Derivatives as Anticancer Agents Simultaneously Targeting Phosphoinositide 3-Kinases and Histone Deacetylases” (J Med Chem, 2019).
pIC50: −log10 of the molar value. Activity calls are given as the source filed them. No cut-off for these calls is given here.

What was measured:
[1] = target: Histone deacetylase 1 (Homo sapiens, UniProt Q13547); test: Inhibition of recombinant C-terminal His/FLAG-tagged HDAC1 (unknown origin) expressed in baculovirus infected Sf9 insect cells using Ac-peptide as substrate preincubated for 15 mins followed by substrate addition and measured after 1 hr
Chain of Histone deacetylase 1 (Q13547 whole entry, canonical isoform): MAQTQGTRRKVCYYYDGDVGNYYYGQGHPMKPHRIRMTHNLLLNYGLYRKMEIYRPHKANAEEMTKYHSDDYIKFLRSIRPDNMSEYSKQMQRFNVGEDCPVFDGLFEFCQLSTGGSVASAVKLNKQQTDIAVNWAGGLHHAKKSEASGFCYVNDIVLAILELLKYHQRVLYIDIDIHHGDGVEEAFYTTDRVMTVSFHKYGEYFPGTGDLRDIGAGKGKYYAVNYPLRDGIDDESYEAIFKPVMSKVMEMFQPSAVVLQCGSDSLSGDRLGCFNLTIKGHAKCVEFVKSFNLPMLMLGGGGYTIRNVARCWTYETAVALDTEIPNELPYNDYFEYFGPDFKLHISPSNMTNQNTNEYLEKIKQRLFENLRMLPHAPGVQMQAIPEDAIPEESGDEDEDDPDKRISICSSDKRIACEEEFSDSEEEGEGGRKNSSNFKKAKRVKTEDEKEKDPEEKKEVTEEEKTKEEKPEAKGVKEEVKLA

[2] = target: Phosphatidylinositol 4,5-bisphosphate 3-kinase catalytic subunit alpha isoform (Homo sapiens, UniProt P42336); test: Inhibition of recombinant human PI3Kalpha using PIP2 as substrate incubated for 1 hr by kinase-glo assay
Chain of Phosphatidylinositol 4,5-bisphosphate 3-kinase catalytic subunit alpha isoform (P42336 whole entry, canonical isoform): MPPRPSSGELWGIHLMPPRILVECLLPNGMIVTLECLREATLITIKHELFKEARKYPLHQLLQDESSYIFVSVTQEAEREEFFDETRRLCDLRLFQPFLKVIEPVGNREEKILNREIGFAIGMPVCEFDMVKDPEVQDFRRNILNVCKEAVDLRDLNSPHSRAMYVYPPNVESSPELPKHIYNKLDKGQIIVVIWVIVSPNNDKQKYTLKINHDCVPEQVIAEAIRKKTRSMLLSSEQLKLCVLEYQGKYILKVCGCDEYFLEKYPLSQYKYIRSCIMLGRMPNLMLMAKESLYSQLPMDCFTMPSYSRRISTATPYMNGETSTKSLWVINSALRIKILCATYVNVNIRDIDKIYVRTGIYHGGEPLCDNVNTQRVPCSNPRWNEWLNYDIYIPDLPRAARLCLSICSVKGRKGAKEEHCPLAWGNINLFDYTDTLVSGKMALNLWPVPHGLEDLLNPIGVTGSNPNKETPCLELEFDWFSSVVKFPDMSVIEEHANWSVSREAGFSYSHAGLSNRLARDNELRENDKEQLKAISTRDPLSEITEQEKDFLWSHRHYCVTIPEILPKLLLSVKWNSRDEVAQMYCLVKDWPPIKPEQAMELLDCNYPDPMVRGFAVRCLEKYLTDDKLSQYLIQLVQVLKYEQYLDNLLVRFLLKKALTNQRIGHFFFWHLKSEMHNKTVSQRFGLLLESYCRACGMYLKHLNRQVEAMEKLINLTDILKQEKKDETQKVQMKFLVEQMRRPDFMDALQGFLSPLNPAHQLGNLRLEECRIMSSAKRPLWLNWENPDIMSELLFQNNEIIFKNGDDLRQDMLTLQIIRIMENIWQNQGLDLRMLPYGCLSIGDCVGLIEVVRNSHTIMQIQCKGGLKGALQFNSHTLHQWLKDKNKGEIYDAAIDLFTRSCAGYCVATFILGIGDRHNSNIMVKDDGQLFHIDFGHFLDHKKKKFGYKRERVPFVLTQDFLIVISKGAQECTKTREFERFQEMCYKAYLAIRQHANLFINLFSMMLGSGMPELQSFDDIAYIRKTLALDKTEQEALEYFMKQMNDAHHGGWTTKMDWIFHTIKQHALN

[3] = tested on: HCT-116; test: Antiproliferative activity against human HCT116 cells after 96 hrs by MTT assay; type: functional, cell-based; details: HCT-116, 96 h
[4] = tested on: HCT-116; test: Induction of apoptosis in human HCT116 cells assessed as early apoptotic cells at 500 nM after 48 hrs by Annexin V-FITC/propidium iodide staining-based flow cytometric analysis (reference value: 1.33%); type: functional
[5] = tested on: HCT-116; test: Induction of apoptosis in human HCT116 cells assessed as late apoptotic cells at 500 nM after 48 hrs by Annexin V-FITC/propidium iodide staining-based flow cytometric analysis (reference value: 3.87%); type: functional
[6] = tested on: HCT-116; test: Induction of apoptosis in human HCT116 cells assessed as live cells at 500 nM after 48 hrs by Annexin V-FITC/propidium iodide staining-based flow cytometric analysis (reference value: 89.6%); type: functional
[7] = tested on: HCT-116; test: Induction of cell cycle arrest in human HCT116 cells assessed as accumulation at G2/M phase at 500 nM after 24 hrs by propidium iodide/RNase staining-based FACS analysis; type: functional
Summary of the method: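 HCT116 cells cultured overnight in 6-well plates, exposed to compound at various concentrations for 24 h; FxCycle PI/RNase staining and flow cytometry for cell cycle phase distribution.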

[8] = tested on: HCT-116; test: Induction of apoptosis in human HCT116 cells assessed as necrotic cells at 500 nM after 48 hrs by Annexin V-FITC/propidium iodide staining-based flow cytometric analysis (reference value: 5.23%); type: functional
[9] = tested on: HCT-116; test: Potency index, ratio of IC50 for SAHA to test compound IC50 for human HCT116 cells; type: functional
[10] = tested on: K562; test: Antiproliferative activity against human K562 cells after 96 hrs by MTT assay; type: functional, cell-based; details: K562, 96 h
[11] = tested on: Huh-7; test: Antiproliferative activity against human HuH7 cells after 96 hrs by MTT assay; type: functional, cell-based; details: Huh-7, 96 h
[12] = tested on: Capan-2; test: Antiproliferative activity against human Capan2 cells after 96 hrs by MTT assay; type: functional, cell-based; details: Capan-2, 96 h
[13] = tested on: U-87 MG; test: Antiproliferative activity against human U87 cells after 96 hrs by MTT assay; type: functional, cell-based, U-87MG ATCC
[14] = tested on: MCF7; test: Antiproliferative activity against human MCF7 cells after 96 hrs by MTT assay; type: functional, cell-based; details: MCF7, 96 h
[15] = tested on: MDA-MB-453; test: Antiproliferative activity against human MDA-MB-453 cells after 96 hrs by MTT assay; type: functional, cell-based; details: MDA-MB-453, 96 h
[16] = tested on: DU-145; test: Antiproliferative activity against human DU145 cells after 96 hrs by MTT assay; type: functional, cell-based; details: DU-145, 96 h
[17] = tested on: HGC-27; test: Antiproliferative activity against human HGC27 cells after 96 hrs by MTT assay; type: functional, cell-based; details: HGC-27, 96 h
[18] = tested on: NCI-H460; test: Antiproliferative activity against human NCI-H460 cells after 96 hrs by MTT assay; type: functional, cell-based; details: NCI-H460, 96 h
[19] = tested on: HepG2; test: Antiproliferative activity against human HepG2 cells after 96 hrs by MTT assay; type: functional, cell-based; details: HepG2, 96 h
[20] = tested on: Bel-7402; test: Antiproliferative activity against human Bel7402 cells after 96 hrs by MTT assay; type: functional, cell-based; details: Bel-7402, 96 h
[21] = tested on: NCI-H1299; test: Antiproliferative activity against human NCI-H1299 cells after 96 hrs by MTT assay; type: functional, cell-based; details: NCI-H1299, 96 h
[22] = tested on: SW1990; test: Antiproliferative activity against human SW1990 cells after 96 hrs by MTT assay; type: functional, cell-based; details: SW1990, 96 h
[23] = tested on: HCT-8; test: Antiproliferative activity against human HCT8 cells after 96 hrs by MTT assay; type: functional, cell-based; details: HCT-8, 96 h
[24] = tested on: THP-1; test: Antiproliferative activity against human THP1 cells after 96 hrs by MTT assay; type: functional, cell-based; details: THP-1, 96 h

Compound | pIC50 [1] | pIC50 [2] | pIC50 [3] | other results
CCN(CCOc1cc(-c2ccc(OC)nc2)cc2c(C)ncnc12)c1ncc(C(=O)NO)cn1 | 8.68 | 6.71 | 7.66 | –
COc1ccc(-c2cc(OCCCN(C)c3ncc(C(=O)NO)cn3)c3ncnc(C)c3c2)cn1 | 8.60 | 6.67 | 7.00 | –
COc1ncc(-c2cc(OCCCCCCC(=O)NO)c3ncnc(C)c3c2)cc1NS(C)(=O)=O | 8.89 | 8.64 | 4.43 | –
COc1ncc(-c2cc(OCCCCCCC(=O)NO)c3ncnc(C)c3c2)cc1NS(=O)(=O)c1ccc(F)cc1F | 8.20 | 9.16 | 5.14 | –
O=C(CCCCCCC(=O)Nc1ccccc1)NO [VORINOSTAT] | – | – | – | Activity [4]: 2.72%; Activity [5]: 5.21%; Activity [6]: 87.7%; Activity [7]: Active; Activity [8]: 4.33%
COc1ccc(-c2cc(OCCCCCCCC(=O)NO)c3ncnc(C)c3c2)cn1 | 8.43 | 6.84 | 6.10 | –
COc1ccc(-c2cc(OCCCCCCC(=O)NO)c3ncnc(C)c3c2)cn1 | 8.89 | 6.99 | 6.85 | Ratio IC50 [9]: 10
COc1ncc(-c2cc(OCCCCCC(=O)NO)c3ncnc(C)c3c2)cc1NS(=O)(=O)c1ccc(F)cc1F | 7.41 | 9.18 | 6.27 | –
COc1ncc(-c2cc(OCCN(C)c3ncc(C(=O)NO)cn3)c3ncnc(C)c3c2)cc1F | 8.89 | 7.14 | 7.52 | –
COc1ncc(-c2cc(OCCCCCCCCC(=O)NO)c3ncnc(C)c3c2)cc1F | 8.66 | 6.94 | 6.24 | –
COc1ncc(-c2cc(OCCCCCC(=O)NO)c3ncnc(C)c3c2)cc1F | 7.43 | 7.52 | 5.92 | –
COc1ncc(-c2cc(OCCNc3ncc(C(=O)NO)cn3)c3ncnc(C)c3c2)cc1F | 8.28 | 7.37 | 5.34 | –
COc1ncc(-c2cc(OCCN(c3ncc(C(=O)NO)cn3)C(C)C)c3ncnc(C)c3c2)cc1F | 8.70 | 7.37 | 7.02 | –
COc1ncc(-c2cc(OCCCCCCCCC(=O)NO)c3ncnc(C)c3c2)cc1NS(=O)(=O)c1ccc(F)cc1F | 8.05 | 9.05 | 5.40 | –
COc1ncc(-c2cc(OCCCCCC(=O)NO)c3ncnc(C)c3c2)cc1NS(C)(=O)=O | 7.38 | 8.29 | < 5.00 | –
COc1ncc(-c2cc(OCCCCCCCC(=O)NO)c3ncnc(C)c3c2)cc1F | 8.48 | 7.27 | 5.85 | –
COc1ncc(-c2cc(OCCCCC(=O)NO)c3ncnc(C)c3c2)cc1NS(=O)(=O)c1ccc(F)cc1F | 6.52 | 9.22 | 6.46 | –
COc1ncc(-c2cc(OCCCCNc3ncc(C(=O)NO)cn3)c3ncnc(C)c3c2)cc1F | 7.96 | 7.39 | 5.03 | –

Compound | pIC50 [1] | pIC50 [2] | pIC50 [3] | other results
CCN(CCOc1cc(-c2cnc(OC)c(F)c2)cc2c(C)ncnc12)c1ncc(C(=O)NO)cn1 | 8.59 | 7.14 | 7.41 | –
COc1ccc(-c2cc(OCCCCCC(=O)NO)c3ncnc(C)c3c2)cn1 | 7.52 | 7.24 | 6.27 | –
COc1ncc(-c2cc(OCCCCCCCC(=O)NO)c3ncnc(C)c3c2)cc1NS(=O)(=O)c1ccc(F)cc1F | 8.74 | 9.20 | 5.82 | –
COc1ncc(-c2cc(OCCCCCCCCC(=O)NO)c3ncnc(C)c3c2)cc1NS(C)(=O)=O | 8.31 | 8.40 | 4.96 | –
COc1ncc(-c2cc(OCCCN(C)c3ncc(C(=O)NO)cn3)c3ncnc(C)c3c2)cc1NS(=O)(=O)c1ccc(F)cc1F | 7.96 | 8.96 | 5.54 | –
COc1ccc(-c2cc(OCCN(c3ncc(C(=O)NO)cn3)C(C)C)c3ncnc(C)c3c2)cn1 | 8.80 | 7.09 | 7.41 | –
COc1ccc(-c2nc(N3CCOCC3)c3sc(CN(C)c4ncc(C(=O)NO)cn4)cc3n2)cn1 [FIMEPINOSTAT] | – | – | 8.30 | pIC50 [10]: 6.55; pIC50 [11]: 6.25; pIC50 [12]: 8.15; pIC50 [13]: 8.15; pIC50 [14]: 7.39; pIC50 [15]: 8.05; pIC50 [16]: 6.25; pIC50 [17]: 7.39; pIC50 [18]: 6.82; pIC50 [19]: 7.82; pIC50 [20]: 7.89; pIC50 [21]: 7.60; pIC50 [22]: 6.74; pIC50 [23]: 8.30
Nc1cc(C(F)(F)F)c(-c2cc(N3CCOCC3)nc(N3CCOCC3)n2)cn1 [BUPARLISIB] | – | – | 5.89 | pIC50 [10]: 5.10; Activity [4]: 5.22%; pIC50 [11]: 5.70; Activity [5]: 6.61%; pIC50 [12]: 4.38; pIC50 [13]: 5.32; pIC50 [14]: 5.24; pIC50 [15]: 6.43; pIC50 [16]: 4.35; pIC50 [17]: 6.00; Activity [6]: 84.7%; Activity [7]: Active; pIC50 [18]: 5.49; pIC50 [19]: 5.49; pIC50 [20]: 4.89; pIC50 [21]: 5.44; Activity [8]: 3.46%; pIC50 [24]: 4.92; pIC50 [22]: 5.89; pIC50 [23]: 5.77
COc1ncc(-c2cc(OCCCN(C)c3ncc(C(=O)NO)cn3)c3ncnc(C)c3c2)cc1F | 8.62 | 7.03 | 7.09 | –
COc1ncc(-c2cc(OCCCC(=O)NO)c3ncnc(C)c3c2)cc1NS(=O)(=O)c1ccc(F)cc1F | 7.43 | 8.89 | < 5.00 | –
COc1ncc(-c2cc(OCCN(C)c3ncc(C(=O)NO)cn3)c3ncnc(C)c3c2)cc1NS(=O)(=O)c1ccc(F)cc1F | 8.77 | 8.74 | 6.28 | –
COc1ncc(-c2cc(OCCCCCCCC(=O)NO)c3ncnc(C)c3c2)cc1NS(C)(=O)=O | 8.68 | 8.41 | 5.47 | –
COc1ccc(-c2cc(OCCCCCCCCC(=O)NO)c3ncnc(C)c3c2)cn1 | 8.52 | 6.79 | 6.12 | –
COc1ccc(-c2cc(OCC(=O)NO)c3ncnc(C)c3c2)cn1 | 6.78 | 7.17 | < 5.00 | –
COc1ccc(-c2cc(OCCCC(=O)NO)c3ncnc(C)c3c2)cn1 | 7.04 | 7.14 | < 5.00 | –
COc1ncc(-c2cc(OCCCNc3ncc(C(=O)NO)cn3)c3ncnc(C)c3c2)cc1F | 8.40 | 7.37 | 5.68 | –
COc1ncc(-c2cc(OCCCCN(C)c3ncc(C(=O)NO)cn3)c3ncnc(C)c3c2)cc1F | 8.48 | 7.32 | 6.60 | –
COc1ccc(-c2cc(OCCCCC(=O)NO)c3ncnc(C)c3c2)cn1 | 7.08 | 7.29 | 5.85 | –
